This is a sample that favours compounds with a hit; in the whole collection about 2.2% have one here.
ASAP1 GAP inh – blocks human ASAP1-stimulated Arf1 GTP hydrolysis | GDP FP detection | inhibition, % at 16.5 µM | 360,000 tested, 0.19% active | AID 624377; in the data active means inhibition above about 25%;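 further: 0% = vehicle with enzyme and substrate and 100% = no enzyme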
Target sequence (Q9ULH1 325-724 limits assumed): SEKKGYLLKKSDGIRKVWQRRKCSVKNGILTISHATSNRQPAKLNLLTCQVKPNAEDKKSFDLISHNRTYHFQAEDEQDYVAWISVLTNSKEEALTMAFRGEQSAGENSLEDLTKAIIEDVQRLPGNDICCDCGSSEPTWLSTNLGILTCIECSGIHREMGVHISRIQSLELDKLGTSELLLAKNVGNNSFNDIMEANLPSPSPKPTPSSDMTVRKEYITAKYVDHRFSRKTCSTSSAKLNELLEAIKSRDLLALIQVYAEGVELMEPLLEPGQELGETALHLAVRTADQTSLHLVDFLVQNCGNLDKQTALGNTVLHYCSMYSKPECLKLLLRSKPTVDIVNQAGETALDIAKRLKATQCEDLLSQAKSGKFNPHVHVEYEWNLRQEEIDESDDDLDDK
ARFGAP1 inhibitor – inhibitors of rat ARFGAP1. 360,000 tested, 0.26% active. AID 651572. inhibition, % at 16.5 µM. Q62848. Arfgap1-stimulated ARF1 GTP hydrolysis, GDP FP detection;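 active means inhibition above a per-plate limit, mean inhibition of low control wells plus 3 SD, cut at about 25% in these data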;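 further: 0% = DMSO wells with enzyme and 100% = wells lacking Arfgap1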
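System: truncated rat Arfgap1 GAP domain / Medium: HEPES-based buffer, pH 7.5 / Also added: N-terminally truncated human ARF1-GTP substrate / Incubation: enzyme reaction 120 min at 25 °C after 20 min preincubation / Measured by: FP of antibody-bound GDP Alexa 633 tracer, ex 620/em 688 nm / Replicates: singlicate, each compound tested once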
Exocytosis inh – blocks lytic granule exocytosis; AID 651702; TALL-104 LAMP-1 surface exposure, flow cytometry; cells stimulated with thapsigargin and PMA; inhibition, % at 10 µM; 360,000 tested, 0.66% active;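 active means inhibition above about 55%, limit read from the data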
V-ATPase pH – regulators of yeast V-ATPase proton transport; response, % at 10 µM; 350,000 tested, 0.37% active; AID 504577; S. cerevisiae, pHLuorin cytosolic pH fluorescence; in the data active means response mostly above about 7.3%, no sharp cut-off; inactive means mostly below about 5.4%; further: actives read high
CendR NRP1 mod – NRP-1/CendR interaction modulation. FAM-RPARPAR peptide binding to NRP-1, fluorescence polarization. inhibition, % at 25 µM. 360,000 tested, 0.85% active. AID 602438;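 active means inhibition or corrected inhibition above about 18%, plus a signal ratio from 0.5 to 1.5, limit read from the data, passing the limit was not always enough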
VATPase regulator – yeast V-ATPase proton transport regulation | shares compounds with V-ATPase pH | S. cerevisiae pHLuorin cytosolic pH | response, % at 10 µM | 980 tested, 2% active; in the data active means response above about 24%;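 further: plate controls were vehicle wells for no effect and positive control wells for full effect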
An asterisk follows results filed as active; · = no result given.

SMILES	ASAP1 GAP inh	ARFGAP1 inhibitor	Exocytosis inh	V-ATPase pH	CendR NRP1 mod	VATPase regulator
CCn1nc2cc(C(=O)NCc3cc(C(F)(F)F)cc(C(F)(F)F)c3)ccc2c1OC	-1	4	-1	6	6	·
C[C@H](CO)N1C[C@H](C)[C@@H](CN(C)C(=O)CCC(F)(F)F)OCc2cn(nn2)CCCC1=O	7	-5	·	·	·	·
CCCCn1c(N)c(N(CC)C(=O)c2cccc(F)c2)c(=O)[nH]c1=O	3	6	-4	3	17	·
COc1ccccc1OCCNC(=O)CCNC(=O)c1ccccc1OC	-3	-4	1	-2	8	·
Cc1nn(-c2ccc(Cl)cc2)c(=O)c2ccccc12	8	8	0	1	-27	·
O=C(CSc1ccc(S(=O)(=O)N2CCCCC2)cn1)Nc1ccccc1Br	-6	12	5	4	4	·
O=C(CSc1nnc(-c2ccccc2)o1)N1CCCC1	2	8	11	-4	1	0
COC(=O)C1=C(C)N(Cc2ccc(C(F)(F)F)cc2)C(=NCc2ccc3c(c2)OCO3)NC1c1cccc(Cl)c1 (centres undefined)	7	13	·	·	·	·
CC(=O)c1c(C)[nH]c(C(=O)COC(=O)COc2ccccc2F)c1C	3	3	-5	12*	-2	-1
O=C(OCc1cc2ccccc2[nH]c1=O)c1ccccc1	0	11	-6	1	-6	·
O=C(N/N=C/c1ccc(O)cc1)c1[nH]c2ccc(Br)cc2c1-c1ccccc1	12	1	1	2	-4	·
CCOC(=O)C1=CCN(S(=O)(=O)c2ccccc2Br)C1c1ccccc1 (centres undefined)	-4	14	5	·	25*	·
COc1ccc(CC(=O)N2CC(=O)N(CCc3ccccc3)C(=O)C2)cc1	-1	-8	0	8.7*	-2	-1
NC(=O)c1cc(NC(=O)CCc2nc3ccccc3s2)cc(C(N)=O)c1	4	-3	-6	9.6*	-6	4
CN1CCN(C(=O)CN(CCc2ccccc2)S(C)(=O)=O)CC1	-6	0	8	11*	-1	1
O=C(O)c1cc(-c2ccc(Cl)c(Cl)c2)n(-c2ccc(F)cc2)n1	-22	3	10	12*	7	1
O=C1C=CC(=Nc2ccc3c(c2)Cc2cc(F)ccc2-3)O1	13	-5	-6	12	-4	100*
Cc1cc(C)n2nc(SCC(=O)NC(=O)c3ccccc3Cl)nc2n1	3	-1	0	9.8*	1	1
COC(=O)N1C[C@H](OCc2cn(-c3cc(Cl)cc(Cl)c3)nn2)[C@H](OCc2cn(-c3cc(Cl)cc(Cl)c3)nn2)C[C@@H]1c1ccccc1Br	-6	-7	·	·	·	·
Cc1ccc(C)c(NC(=S)NCc2ccccc2)c1	-8	14	-11	0	-5	·
O=C(/C=C/c1ccc(Cl)c([N+](=O)[O-])c1)Nc1cccc(NC(=O)c2ccco2)c1	14	22	2	8.8*	-2	-2
COC(=O)C1=C(C)NC(C)=C(C(=O)OC)C(N2C(=O)CCC2=O)C1 (centres undefined)	6	-2	·	·	·	·
O=C(NC1(C(F)(F)F)NC(=O)N(Cc2cccnc2)C1=O)c1ccccc1 (centres undefined)	-9	8	6	1	-8	·
COc1ccc(OC)c(S(=O)(=O)Nc2c(NC3CCCCC3)c3ccccc3oc2=O)c1	·	·	13	9.2*	3	-4
CCNC(=S)NC1CC2CCCC(C1)N2Cc1ccc(C)cc1 (centres undefined)	0	5	0	6.3*	-3	2
CN(CC(=O)Nc1ccc(F)cc1)C(=O)COC(=O)c1cc(S(=O)(=O)N(C)C)ccc1N1CCCC1	-4	-1	-5	13	0	·
COC(=O)C1=C(C)N(Cc2ccccc2C(F)(F)F)C(=NCc2ccccc2C(F)(F)F)NC1c1cccc(F)c1 (centres undefined)	-6	9	·	·	·	·
O=C(/C=C/c1ccccc1)NCCS(=O)(=O)N1CCN(c2ccccc2)CC1	4	6	1	6.5*	4	1
COc1ccc(N2C(=NC(=O)C3CCCCC3)SC3CS(=O)(=O)CC32)cc1 (centres undefined)	-4	-10	-6	8.0*	8	1

Screening data from PubChem.
